The subject of test [1] is CHO. Description: Induction of autophagy in CHO cells expressing GFP-LC3 assessed as GFP-LC3-2 accumulation at 25 uM measured after 8 hrs by flow cytometry. It is filed as functional, Cricetulus griseus. The gist of the method: (§1)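 CHO cells stably expressing GFP-LC3 (selected in 1 mg/mL G418, maintained in DMEM/10% FBS with 800 μg/mL G418) were grown overnight. They were then treated in triplicate at 10, 25 or 50 μM for 8 h, with 20 μM curcumin as the positive control, alone or with 0.1 μM bafilomycin A1. Cells were trypsinised, washed, saponin-permeabilised, and fluorescence at 488 nm read by flow cytometry (>15,000 events).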

The test system of test [2] is CHO. Description: Induction of autophagy in CHO cells expressing GFP-LC3 assessed as GFP-LC3-2 accumulation at 25 uM measured after 8 hrs in presence of bafilomycin A1 by flow cytometry. It is filed as functional, cell-based. The note with it: Cricetulus griseus. The gist of the method: as §1
The subject of test [3] is MIN6. The test is described as follows: Protective activity against palmitic acid-induced injury in mouse MIN6 cells assessed as increase in cell proliferation at 1 uM measured after 24 hrs by CCK8 assay. In kind it is functional. The gist of the method:
(§2)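 Mouse MIN6 β-cells were kept in DMEM (25 mM glucose, 50 μM β-mercaptoethanol, 10% FBS) and grown 24 h on poly-L-lysine to 80–90% confluency. They were then exposed 24 h in serum-free DMEM to 0.4 mM palmitic acid (final) plus compound in 0.1% DMSO (final); liraglutide was the reference. Read-out was CCK-8 absorbance at 450 nm, blank-corrected. Proliferation (%) = (OD sample − OD model)/OD model × 100.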

For test [4], the system named is MIN6. Description: Protective activity against palmitic acid-induced injury in mouse MIN6 cells assessed as increase in cell proliferation measured after 24 hrs by CCK8 assay. In kind it is functional, cell-based. The gist of the method: as §2
The test system of test [5] is MIN6. The test is described as follows: Protective activity against palmitic acid-induced injury in mouse MIN6 cells assessed as increase in cell proliferation at 5 uM measured after 24 hrs by CCK8 assay. It is filed as functional. The gist of the method:
as §2

For test [6], the system named is MIN6. The test is described as follows: Protective activity against palmitic acid-induced injury in mouse MIN6 cells assessed as increase in cell proliferation at 10 uM measured after 24 hrs by CCK8 assay. In kind it is functional. The gist of the method:
as §2

Test [7] has as its system MIN6. Description: Protective activity against palmitic acid-induced injury in mouse MIN6 cells assessed as increase in cell proliferation at 5 and 10 uM measured after 24 hrs by CCK8 assay relative to DMSO control. In kind it is functional. The gist of the method: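 MIN6 mouse β cells grown in DMEM (25 mM glucose, 10% FBS, β-mercaptoethanol) on poly-L-lysine plates to 80−90% confluency, then exposed 24 h in serum-free DMEM to 0.4 mM palmitic acid (final) plus compound in 0.1% DMSO (final). CCK-8 absorbance read at 450 nm, with compound-only blanks. Proliferation change = (OD sample − OD model)/OD model × 100.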

Test [8] deals with CHO. The test is described as follows: Induction of autophagy in CHO cells expressing GFP-LC3 assessed as GFP-LC3-2 accumulation at 20 uM measured after 8 hrs by flow cytometry relative to control. It is filed as functional, Cricetulus griseus. The gist of the method: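 CHO cells stably expressing GFP-LC3 (clones selected in 1 mg/mL G418) were kept in DMEM with 10% FBS and 800 μg/mL G418, seeded in 24-well plates and grown overnight. They were treated in triplicate for 8 h, with untreated cells as blank and 20 μM curcumin as positive control. Cells were trypsinized, washed with PBS then 0.1% saponin/PBS, and fluorescence at 488 nm was read by flow cytometry (>15,000 events).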

Active and inactive are the calls of the source. The calls are words filed in the database; no cut-off is given here.

In the case of `CO[C@H]1C[C@H](O[C@H]2[C@@H](O)C[C@H](O[C@H]3CC[C@]4(C)[C@H]5C[C@@H](OC(=O)/C=C/C=C/c6ccccc6)[C@@]6(C)[C@](O)(CC[C@@]6(O)[C@H](C)O)[C@]5(O)C[C@@H](O)[C@@]4(O)C3)O[C@@H]2C)O[C@H](C)[C@H]1O[C@H]1C[C@@H](OC)[C@H](O)[C@@H](C)O1`, the “fold change (FC)” value in test [1] was determined as 2.5. The outcome in test [2] was Active.
`CCCCCCCCCCCCCCCC(=O)N[C@@H](CCC(=O)NCCCC[C@H](NC(=O)[C@H](C)NC(=O)[C@H](C)NC(=O)[C@H](CCC(N)=O)NC(=O)CNC(=O)[C@H](CCC(=O)O)NC(=O)[C@H](CC(C)C)NC(=O)[C@H](Cc1ccc(O)cc1)NC(=O)[C@H](CO)NC(=O)[C@H](CO)NC(=O)[C@@H](NC(=O)[C@H](CC(=O)O)NC(=O)[C@H](CO)NC(=O)[C@@H](NC(=O)[C@H](Cc1ccccc1)NC(=O)[C@@H](NC(=O)CNC(=O)[C@H](CCC(=O)O)NC(=O)[C@H](C)NC(=O)[C@@H](N)Cc1cnc[nH]1)[C@@H](C)O)[C@@H](C)O)C(C)C)C(=O)N[C@@H](CCC(=O)O)C(=O)N[C@@H](Cc1ccccc1)C(=O)N[C@H](C(=O)N[C@@H](C)C(=O)N[C@@H](Cc1c[nH]c2ccccc12)C(=O)N[C@@H](CC(C)C)C(=O)N[C@H](C(=O)N[C@@H](CCCNC(=N)N)C(=O)NCC(=O)N[C@@H](CCCNC(=N)N)C(=O)NCC(=O)O)C(C)C)[C@@H](C)CC)C(=O)O` [LIRAGLUTIDE]: the Activity in test [3] came out at 19.1%.
Regarding `C[C@H](O)[C@]1(O)CC[C@@]2(O)[C@]1(C)[C@H](OC(=O)/C=C/C=C/c1ccccc1)C[C@@H]1[C@@]3(C)CC[C@H](O[C@H]4C[C@H](O)[C@H](O)[C@@H](C)O4)C[C@]3(O)[C@H](O)C[C@]12O`, the Activity entry in test [4] is “Dose-dependent effect”; in test [3], 1.5%; in test [5], 4%; in test [6] it was 11.2%.
For the compound `CO[C@H]1C[C@H](O[C@H]2[C@@H](O)C[C@H](O[C@H]3CC[C@]4(C)[C@H]5C[C@@H](OC(=O)/C=C/C=C/c6ccccc6)[C@@]6(C)[C@](O)(CC[C@@]6(O)[C@H](C)O)[C@]5(O)C[C@@H](O)[C@@]4(O)C3)O[C@@H]2C)O[C@H](C)[C@H]1O`, the Activity entry is “Dose-dependent effect” in test [4], 0.2% in test [3], 81.7% in test [5] and 87.7% in test [6]. Besides, the “fold change (FC)” value was 2 in test [7] and 2.1 in test [1]. Besides, in test [2], the result was Active.
With `C[C@H](O)[C@]1(O)CC[C@@]2(O)[C@]1(C)[C@H](OC(=O)/C=C/C=C/c1ccccc1)C[C@@H]1[C@@]3(C)CC[C@H](O)C[C@]3(O)[C@H](O)C[C@]12O`, the Activity result in test [4] was “Dose-dependent effect”; in test [3], -3.1%; in test [5] it was 4.2%; in test [6] it was 8.8%.
With `CO[C@H]1C[C@H](O[C@@H]2[C@@H](C)O[C@@H](O[C@H]3[C@@H](O)C[C@H](O[C@H]4CC[C@]5(C)[C@H]6C[C@@H](OC(=O)/C=C/C=C/c7ccccc7)[C@@]7(C)[C@](O)(CC[C@@]7(O)[C@H](C)O)[C@]6(O)C[C@@H](O)[C@@]5(O)C4)O[C@@H]3C)C[C@H]2OC)O[C@H](C)[C@H]1O[C@H]1C[C@@H](OC)[C@H](O)[C@@H](C)O1`, the “fold change (FC)” value in test [1] came to 1.3. The result in test [2] was Active.
Regarding `COc1cc(/C=C/C(=O)CC(=O)/C=C/c2ccc(O)c(OC)c2)ccc1O` [CURCUMIN], the “fold change (FC)” value in test [8] worked out at 1.7.
Regarding `CO[C@H]1C[C@H](O[C@H]2[C@@H](O)C[C@H](O[C@H]3CC[C@]4(C)[C@H]5C[C@@H](OC(=O)/C=C/C=C/c6ccccc6)[C@@]6(C)[C@](O)(CC[C@@]6(O)[C@H](C)O)[C@]5(O)C[C@H](O)[C@@]4(O)C3)O[C@@H]2C)O[C@H](C)[C@H]1O[C@H]1C[C@@H](OC)[C@H](O)[C@@H](C)O1`, the “fold change (FC)” value in test [1] came to 3.1. Further, the result in test [2] was Active.

For the origin of these results see ChEMBL document CHEMBL4477181, “Bioactive Octahydroxylated C21 Steroids from the Root Bark of Lycium chinense” (2016).
